# Assay outcomes from PubChem BioAssay.
# A selection: hits, their analogues and other compounds. The true share with any hit is near 1.7%.
# LMPTP inh: blocks human LMPTP phosphatase | P24666 | recombinant LMPTP-A, OMFP fluorogenic substrate, fluorescence intensity | inhibition, % at 20 µM | actives 0.22% (n = 360,000);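 active means compounds that cut the enzyme signal by at least half of the control window in the single-dose screen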;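 further: plate controls were DMSO wells with enzyme plus substrate for no effect and substrate without enzyme for full effect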
#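 Test system – LMPTP-A enzyme · Amount – LMPTP-A at 0.625 nM final in the reaction · Buffer or medium – Bis-Tris pH 6.0, DTT, detergent · Reagent – OMFP 400 µM · Doses – single 20 µM dose · Schedule – reaction 50 min, room temperature, dark · Detection – fluorescence intensity of OMFP turnover product · Evaluation – percent inhibition versus substrate-only and uninhibited controls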
# SUMO1 PPI mod: alters human SUMO1 binding to SIM partners; P63165; SUMO1 binding to a labelled peptide, TR-FRET, 1 h; inhibition, % at 20 µM; actives 0.33% (n = 360,000); AID 602429; in the data active means inhibition above about 37%
# Target sequence (P63165 whole entry, looked up): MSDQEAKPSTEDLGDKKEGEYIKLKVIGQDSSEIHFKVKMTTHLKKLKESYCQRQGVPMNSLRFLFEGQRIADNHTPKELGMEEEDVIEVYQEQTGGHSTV
# Scp-1 inhibitor: blocks human Scp-1 phosphatase activity. Q9GZU7. actives 0.88% (n = 340,000). Recombinant Scp1, phosphopeptide, malachite green phosphate absorbance. inhibition, % at 20 µM;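 active means inhibition above about 50% at 20 µM, limit read from the data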;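 further: plate controls were DMSO wells with enzyme for no effect and wells lacking enzyme for full effect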
#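 Incubation: 45 min enzyme reaction at room temperature / System: truncated SCP-1 phosphatase (76-261aa) / Reagent: Phospho 17-mer peptide substrate / Buffer or medium: Acidic Tris acetate buffer with magnesium and detergent / Signal: absorbance at 630 nm / Doses: one concentration, 20 µM, with 1.0% DMSO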
# STEP inh: blocks human striatal-enriched tyrosine phosphatase | actives 0.25% (n = 360,000) | inhibition, % at 20 µM | recombinant STEP, OMFP fluorogenic substrate, fluorescence | AID 588621 | P54829;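 active means inhibition at 20 µM, scaled per plate between control wells, above about 37%, limit read from the data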;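 further: 0% = DMSO with enzyme and substrate and 100% = substrate only without enzyme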
# Target sequence (P54829 whole entry, looked up): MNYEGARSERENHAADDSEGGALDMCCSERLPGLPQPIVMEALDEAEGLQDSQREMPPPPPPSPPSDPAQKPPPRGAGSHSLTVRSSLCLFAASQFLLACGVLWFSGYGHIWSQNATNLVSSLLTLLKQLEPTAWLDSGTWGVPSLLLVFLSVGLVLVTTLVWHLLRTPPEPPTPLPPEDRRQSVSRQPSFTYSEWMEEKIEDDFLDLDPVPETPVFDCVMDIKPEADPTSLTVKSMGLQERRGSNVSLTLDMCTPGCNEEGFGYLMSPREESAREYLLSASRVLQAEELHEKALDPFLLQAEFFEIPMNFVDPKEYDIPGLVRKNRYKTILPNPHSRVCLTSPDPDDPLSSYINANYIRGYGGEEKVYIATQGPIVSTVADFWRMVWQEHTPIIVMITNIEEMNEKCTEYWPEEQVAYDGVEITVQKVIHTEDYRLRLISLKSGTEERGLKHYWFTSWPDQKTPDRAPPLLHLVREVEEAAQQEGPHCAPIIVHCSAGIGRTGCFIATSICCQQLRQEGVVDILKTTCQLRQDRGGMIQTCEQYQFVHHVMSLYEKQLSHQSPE
#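 material = STEP tyrosine phosphatase | reagent = fluorogenic phosphatase substrate OMFP at 25 µM final | doses = single compound dose of 20 µM, 1% DMSO final | schedule = 20 min reaction, room temperature, in the dark | measured by = fluorescence, 480/540 nm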
# DNMT1 block: inhibitors of human DNMT1. DNMT1 molecular beacon, Hinp1I cleavage, fluorescence. inhibition (reported as % activation of signal), % at 10 µM. actives 0.83% (n = 360,000). AID 588458; in the data active means inhibition above about 50%
# Scp-1 conf: Scp-1 (human) inhibition, single-dose confirmed. shares compounds with Scp-1 inhibitor. recombinant SCP-1 catalytic domain, phosphate release, malachite green absorbance. inhibition, % at 20 µM. actives 61% (n = 2,500). AID 540281;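 further: plate controls were DMSO with enzyme for no effect and buffer wells lacking enzyme for full effect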
# MG interference: interferes with malachite green readout, flagging false Scp-1 hits; AID 540313; shares compounds with Scp-1 inhibitor; Colorimetric interference counterscreen, malachite green absorbance 630 nm; 2,500 tested, under 10 active; apparent inhibition (interference), % at 20 µM;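 further: compounds added after enzyme reaction finished so only phosphate colour detection is probed; plate controls were DMSO wells with completed Scp-1 reaction for no effect and substrate wells lacking enzyme for full effect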
# Scp-1 Tm shift: Scp-1 (human) binding by thermal shift | shares compounds with Scp-1 inhibitor | Recombinant SCP1, Sypro Orange thermal shift Tm | thermal shift relative to vanadate control, % at 40 µM | actives 25% (n = 1,500) | AID 540329;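 active means substances whose mean melting-temperature shift, as a percentage of the reference inhibitor's shift, reaches about 5.3%, limit read from the data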;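 further: 0% = Tm of DMSO wells and 100% = Tm with sodium orthovanadate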
# DNMT1 interf DR: shows spectral interference in the DNMT1 beacon assay. shares compounds with DNMT1 block. molecular beacon fluorescence, spectral interference counter-screen. IC50, µM. 200 tested, under 10 active. AID 602382; call rule not given here
# DNMT1 confirm: DNMT1 inhibition confirmation, single concentration. actives 8% (n = 2,300). DNMT1 molecular beacon HinP1I cleavage, fluorescence. inhibition, % at 10 µM. AID 602385. shares compounds with DNMT1 block;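 active means average inhibition of at least 30% in the single-concentration confirmation test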
# DNMT1 interf: beacon fluorescence artifact counter-screen; DNMT1 molecular beacon spectral interference counterscreen, fluorescence 485/520; actives 1% (n = 2,300); shares compounds with DNMT1 block; activation (fluorescence interference), % at 10 µM; AID 602387;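 active means activation of at least 30% at 10 µM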;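 further: DNMT1 catalytic domain with a HinP1I cleavage step and a FAM/dabcyl DNA beacon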
# Numbers without * were called inactive; nt = no result given.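 How the source made its calls, unless noted: active means inhibition of at least 30% at 20 µM; inactive means the rest.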
SMILES,LMPTP inh,SUMO1 PPI mod,Scp-1 inhibitor,STEP inh,DNMT1 block,Scp-1 conf,MG interference,Scp-1 Tm shift,DNMT1 confirm,DNMT1 interf,others
CC(=O)N1C[C@H]2CON(C)[C@H]2C[C@H]1c1cccc(-c2ccccc2C)c1,-2,-1,-8,2,3,nt,nt,nt,nt,nt,
O=Cc1ccc2oc3nc4n(c(=O)c3c(=O)c2c1)CCCS4,45,25,80*,5,94*,67*,-11,-4,-4,-1,
CCCc1c(C(=O)N/N=C(\C)c2ccc(CC(C)C)cc2)nnn1-c1nonc1N,0,0,nt,0,11,nt,nt,nt,nt,nt,
C#CCN1C=CC(=O)[C@@H](OC(=O)NCCC)[C@H]1c1ccccc1Br,-1,6,-4,-2,7,nt,nt,nt,nt,nt,
Cc1cc(C)c2nc(-c3ccccn3)cc(C(=O)Nc3ccc(S(=O)(=O)Nc4cc(C)on4)cc3)c2c1,3,6,7,4,34,nt,nt,nt,nt,nt,
O=C(Nc1ccccn1)c1ccc(S(=O)(=O)N2CCCCCC2)cc1,0,2,2,1,3,nt,nt,nt,nt,nt,
COc1ccc(NC(=O)CN(C)C(=O)c2cc(-c3ccco3)nc3ccccc23)cc1,45,10,73*,10,99*,61*,-18,7.4*,23,-3,DNMT1 interf DR=>99
Cc1cc(/C=C\c2nc(O)c([N+](=O)[O-])c(=O)[nH]2)c(C)n1-c1ccccc1,14,18,68*,9,74*,71*,-7,4,7,4,
CC(CS(=O)(=O)c1ccc2c(c1)NC(=O)CS2)C(=O)NCc1ccccc1Cl (stereo not drawn),2,90*,76*,5,93*,81*,6,4,17,4,
COc1cc2cnc(-c3ccccc3)c(-c3ccc([N+](=O)[O-])cc3)c2cc1OC,1,-31,12,-1,-2,nt,nt,nt,nt,nt,
Cc1cccc(CNS(=O)(=O)c2csc(C(N)=O)c2)c1,-2,8,-11,-5,1,-9,-12,nt,nt,nt,
CCOC(=O)c1cc(-c2ccc(N3CCOCC3)cc2)nn1-c1ccccc1C(=O)O,58*,106*,80*,96*,94*,64*,-15,-13,35*,-4,DNMT1 interf DR=>99
CC1CCC2(CC1)NC(=O)N(CC(=O)Nc1sc3c(c1C(N)=O)CCC3)C2=O (stereo not drawn),6,18,86*,21,70*,65*,-11,12*,5,-1,
O=C(Nc1ccccc1C(F)(F)F)NC1(C(=O)N2CCOCC2)CCCCC1,61*,42*,75*,28,95*,55*,-22,12*,9,-4,
CC(C)c1ccc(OCc2ccc(C(=O)N3CCCC3)o2)cc1,2,9,4,4,-1,nt,nt,nt,nt,nt,
C=CCn1c(COc2ccc(F)cc2)nnc1SCC(=O)NC(=O)NCc1ccco1,15,3,61*,4,74*,56*,-10,-16,7,3,
O=c1c(OC2OC(CO)C(O)C(O)C2O)c(-c2ccc(O)c(O)c2)oc2cc(O)cc(O)c12 (stereo not drawn),0,-5,-15,-1,8,2,-2,nt,nt,nt,
Cc1ccoc1C(=O)NCc1occc1C(=O)O,-1,9,50*,14,57*,34*,-18,-4,-1,0,
O=C(Cc1coc2cc3c(cc12)CCC3)OCc1cc(=O)n2c(n1)sc1ccccc12,9,6,63*,2,85*,51*,-30,6.3*,1,2,
CC(=O)c1ccc(OCc2cn(CC(=O)c3ccc(O)cc3)nn2)c(C)c1,0,0,nt,0,40,nt,nt,nt,nt,nt,
O=C(/C=C/c1ccco1)N(c1ccccn1)c1ccccn1,15,19,65*,26,97*,69*,-6,6.3*,6,-3,
COc1ccc(CCNC(=O)Nc2ccc3c(c2)c(=O)n(C)n3CC=C(C)C)cc1OC,-1,-5,nt,-2,-2,nt,nt,nt,nt,nt,
CSc1ccc(/C=C(\C(=O)O)c2ccc(S(=O)(=O)N3CCCC3)s2)cc1,19,-3,69*,2,86*,68*,-13,5.6*,11,3,
Cc1ccc(NC(=O)CN2C(=O)N/C(=C\c3cccn3-c3cccc(C(=O)O)c3)C2=O)cc1,15,5,67*,12,91*,55*,-20,6.2*,60*,0,DNMT1 interf DR=>99
COc1ccc(NC(=O)CCOc2ccc(C)cc2)c(OC)c1,0,0,-10,0,0,nt,nt,nt,nt,nt,
SMILES,LMPTP inh,SUMO1 PPI mod,Scp-1 inhibitor,STEP inh,DNMT1 block,Scp-1 conf,MG interference,Scp-1 Tm shift,DNMT1 confirm,DNMT1 interf,others
COc1ccc(NC(=O)c2cc(-c3ccco3)nc3ccccc23)cc1,3,-1,45,8,12,nt,nt,nt,nt,nt,
Cc1cc(C)n(CCC(=O)N2CCN(S(=O)(=O)c3ccccc3)CC2)n1,-1,2,-2,-2,1,nt,nt,nt,nt,nt,
Cc1ccc(NC(=O)CC2C(=O)NCCN2C(=O)c2ccc(F)cc2)cc1 (stereo not drawn),-1,2,-4,-2,1,-3,-11,nt,nt,nt,
COc1ccc(OC)c(NC(=O)COC(=O)c2cc3c(s2)CCC3)c1,32,7,79*,16,89*,53*,-27,4,19,2,
O=C1Nc2ccc(S(=O)(=O)NCc3ccccn3)c3cccc1c23,13,-9,86*,16,54*,61*,-6,-8,1,4,
COc1ccc2c(c1)[nH]c1c(=O)n(/N=C/c3ccc(OC)c(CN4CCCC4)c3)cnc12,20,-1,-14,6,-6,nt,nt,nt,nt,nt,
NC(=O)c1ccc(NC(=O)COC(=O)c2cc3c(s2)CCC3)cc1,24,11,85*,35,80*,62*,-16,-12,0,1,
COc1cccc(=O)c2c(C)n(-c3ccc(C(=O)O)cc3)c(C)c12,3,24,60*,18,63*,29,-16,nt,3,-3,
COc1cc(NC(=O)c2ccccc2)c(OC)cc1NC(=O)Cc1cccs1,24,6,71*,2,73*,66*,-16,8.0*,4,-7,
